Experimental data published in ChEMBL document CHEMBL3627702, “Navigating CYP1A Induction and Arylhydrocarbon Receptor Agonism in Drug Discovery. A Case History with S1P1 Agonists” (J Med Chem, 2015).

Assays:
[1] = AUC in Sprague-Dawley rat at 17 mg/kg, po QD measured on day 1; assay type: ADME, organism-based; conditions: in vivo
Method in brief: (§1)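 Male CD rats (226−325 g), n = 3, given the compound once daily by oral gavage for 4 days. Vehicle was 1% (w/v) methylcellulose aq suspension at 3−6 mg/mL, dosed at 5 mL/kg (target 15−30 mg/kg). Tail vein blood was taken on days 1 and 4 up to 24 h postdose. Blood was diluted 1:1 with water, extracted by acetonitrile protein precipitation and analysed by LC−MS/MS against calibration standards in diluted blood.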

[2] = AUC in Sprague-Dawley rat at 17 mg/kg, po QD measured on day 4; assay type: ADME, organism-based; conditions: in vivo; method in brief: as §1
[3] = tested on: CYP1A2; assay: Induction of CYP1A2 mRNA expression in Sprague-Dawley rat hepatic microsomes at 17 mg/kg, po QD for 4 days relative to control; assay type: ADME, organism-based, Liver; conditions: read-out: FC
[4] = Cmax in Sprague-Dawley rat at 17 mg/kg, po QD measured on day 1; assay type: ADME, organism-based; parameters: dose 17 mg/kg, route oral; conditions: in vivo; method in brief: as §1
[5] = Lipophilicity, log D of the compound at pH 7.4; assay type: physicochemical; conditions: buffer
[6] = tested on: Rattus norvegicus; assay: Dose normalized AUC in Sprague-Dawley rat at 17 mg/kg, po QD measured on day 1; assay type: ADME, organism-based; conditions: in vivo; method in brief: as §1
[7] = Cmax in Sprague-Dawley rat at 17 mg/kg, po QD measured on day 4; assay type: ADME, organism-based; parameters: dose 17 mg/kg, route oral; conditions: in vivo; method in brief: as §1
[8] = tested on: CYP1A1; assay: Induction of CYP1A1 mRNA expression in Sprague-Dawley rat hepatic microsomes at 17 mg/kg, po QD for 4 days relative to control; assay type: ADME, organism-based, Liver; conditions: read-out: FC
Method in brief: (§2)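 Male CD rats (226–325 g, n = 3) were dosed by oral gavage once daily for 4 days as a 1% w/v aqueous methylcellulose suspension (3–6 mg/mL, 5 mL/kg). At the end of the study, a left lateral liver lobe section was placed in RNALater and homogenised in TRIzol. RNA was purified, DNase-treated and converted to cDNA, and Cyp1a1 was read on low-density TaqMan arrays.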

[9] = tested on: Rattus norvegicus; assay: Dose normalized AUC in Sprague-Dawley rat at 17 mg/kg, po QD measured on day 4; assay type: ADME, organism-based; conditions: in vivo; method in brief: as §1
[10] = tested on: Rattus norvegicus; assay: Dose normalized AUC in Sprague-Dawley rat at 22 mg/kg, po QD measured on day 1; assay type: ADME, organism-based; conditions: in vivo; method in brief: as §1
[11] = tested on: CYP1A2; assay: Induction of CYP1A2 mRNA expression in Sprague-Dawley rat hepatic microsomes at 22 mg/kg, po QD for 4 days relative to control; assay type: ADME, organism-based, Liver; conditions: read-out: FC
[12] = tested on: Rattus norvegicus; assay: Dose normalized AUC in Sprague-Dawley rat at 22 mg/kg, po QD measured on day 4; assay type: ADME, organism-based; conditions: in vivo; method in brief: as §1
[13] = Dissociation constant, pKa of the compound; assay type: physicochemical
[14] = Cmax in Sprague-Dawley rat at 22 mg/kg, po QD measured on day 4; assay type: ADME, organism-based; parameters: dose 22 mg/kg, route oral; conditions: in vivo; method in brief: as §1
[15] = AUC in Sprague-Dawley rat at 22 mg/kg, po QD measured on day 1; assay type: ADME, organism-based; conditions: in vivo; method in brief: as §1
[16] = tested on: CYP1A1; assay: Induction of CYP1A1 mRNA expression in Sprague-Dawley rat hepatic microsomes at 22 mg/kg, po QD for 4 days relative to control; assay type: ADME, organism-based, Liver; conditions: read-out: FC; method in brief: as §2
[17] = AUC in Sprague-Dawley rat at 22 mg/kg, po QD measured on day 4; assay type: ADME, organism-based; conditions: in vivo; method in brief: as §1
[18] = Cmax in Sprague-Dawley rat at 22 mg/kg, po QD measured on day 1; assay type: ADME, organism-based; parameters: dose 22 mg/kg, route oral; conditions: in vivo; method in brief: as §1

AUC [1] | AUC [2] | fold induction at 96 h [3] | Cmax [4] | logD [5] | AUC/dose [6] | Cmax [7] | fold induction at 96 h [8] | AUC/dose [9] | AUC/dose [10] | fold induction at 96 h [11] | AUC/dose [12] | pKa [13] | Cmax [14] | AUC [15] | fold induction at 96 h [16] | AUC [17] | Cmax [18] | Structure (SMILES)
12900 ng·h/mL | 16800 ng·h/mL | 2 | 1610 ng/mL | 2.15 | 46 kg·min/L | 2170 ng/mL | 0.9 | 59 kg·min/L | – | – | – | – | – | – | – | – | – | Cc1c(-c2noc(-c3ccc(OC(C)C)c(C#N)c3)n2)cnc2c1CCN(C(CO)CO)C2
– | – | – | – | 2.84 | – | – | – | – | 66 kg·min/L | 3 | 79 kg·min/L | 7.3 | 2730 ng/mL | 24300 ng·h/mL | 7 | 28800 ng·h/mL | 2100 ng/mL | Cc1c(-c2noc(-c3cnc(OC(C)C)c(C#N)c3)n2)ccc2c1CCN(C(CO)CO)C2
